How the values were obtained:
L1210 [1] = assay: Antitumor activity in mouse L1210 cells allografted in CDF1 mouse assessed as increase in life span at 6.25 mg/kg, ip administered as qd for 9 days relative to control; assay type: functional; conditions: 216 h, route intraperitoneal
Method in brief: (§1)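 CDF1 mice inoculated ip with 10^5 L1210 leukemia cells on day 0; compounds in 0.9% saline given ip once daily days 1–9 (nine injections) across a dose-response range. Antitumor activity = mean increase in life span over untreated controls, expressed as % ILS; duplicate experiments, with drug-related deaths and weight loss monitored.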

L1210 [2] = assay: Antitumor activity in mouse L1210 cells allografted in CDF1 mouse assessed as increase in life span at 3.12 mg/kg, ip administered as qd for 9 days relative to control; assay type: functional; conditions: 216 h, route intraperitoneal; method in brief: as §1
L1210 [3] = assay: Antitumor activity in mouse L1210 cells allografted in CDF1 mouse assessed as increase in life span at 1.56 mg/kg, ip administered as qd for 9 days relative to control; assay type: functional; conditions: 216 h, route intraperitoneal; method in brief: as §1
L1210 [4] = assay: Antitumor activity in mouse L1210 cells allografted in CDF1 mouse assessed as increase in life span at 0.78 mg/kg, ip administered as qd for 9 days relative to control; assay type: functional; conditions: 216 h, route intraperitoneal; method in brief: as §1
Mus musculus [5] = assay: Toxicity in CDF1 mouse assessed as change in body weight at 12.5 mg/kg, ip measured on day 5 relative to control; assay type: organism-based; set-up: dose 12.5 mg/kg, route intraperitoneal; conditions: in vivo
Method in brief: (§2)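 CDF1 mice were implanted ip with 10^5 L1210 leukemia cells on day 0. Drug in 0.9% saline was given ip once daily on days 1–9 (nine injections) in a dose-response design. Body weight was compared with untreated tumor-bearing controls. The work was done as duplicate experiments.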

Mus musculus [6] = assay: Toxicity in CDF1 mouse assessed as change in body weight at 6.25 mg/kg, ip measured on day 5 relative to control; assay type: organism-based; set-up: dose 6.25 mg/kg, route intraperitoneal; conditions: in vivo; method in brief: as §2
Mus musculus [7] = assay: Toxicity in CDF1 mouse assessed as change in body weight at 3.12 mg/kg, ip measured on day 5 relative to control; assay type: organism-based; set-up: dose 3.12 mg/kg, route intraperitoneal; conditions: in vivo; method in brief: as §2
Mus musculus [8] = assay: Toxicity in CDF1 mouse assessed as change in body weight at 1.56 mg/kg, ip measured on day 5 relative to control; assay type: organism-based; set-up: dose 1.56 mg/kg, route intraperitoneal; conditions: in vivo; method in brief: as §2
Mus musculus [9] = assay: Toxicity in CDF1 mouse assessed as change in body weight at 0.78 mg/kg, ip measured on day 5 relative to control; assay type: organism-based; set-up: dose 0.78 mg/kg, route intraperitoneal; conditions: in vivo; method in brief: as §2
[10] = Drug degradation in water solution at 25 degC after 5.5 hrs by reverse phase liquid chromatography; assay type: physicochemical; conditions: read-out: Drug degradation
Method in brief: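 Parent held at 25 °C and sampled over time. Its disappearance was fitted to a first-order rate equation, and the fraction lost was taken at 5.5 h from that fit.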

L1210 [11] = assay: Antitumor activity in mouse L1210 cells allografted in CDF1 mouse assessed as increase in life span at 80 mg/kg, ip administered as qd for 9 days relative to control; assay type: functional; conditions: 216 h, route intraperitoneal; method in brief: as §1
L1210 [12] = assay: Antitumor activity in mouse L1210 cells allografted in CDF1 mouse assessed as increase in life span at 40 mg/kg, ip administered as qd for 9 days relative to control; assay type: functional; conditions: 216 h, route intraperitoneal; method in brief: as §1
L1210 [13] = assay: Antitumor activity in mouse L1210 cells allografted in CDF1 mouse assessed as increase in life span at 25 mg/kg, ip administered as qd for 9 days relative to control; assay type: functional; conditions: 216 h, route intraperitoneal; method in brief: as §1
L1210 [14] = assay: Antitumor activity in mouse L1210 cells allografted in CDF1 mouse assessed as increase in life span at 20 mg/kg, ip administered as qd for 9 days relative to control; assay type: functional; conditions: 216 h, route intraperitoneal; method in brief: as §1
L1210 [15] = assay: Antitumor activity in mouse L1210 cells allografted in CDF1 mouse assessed as increase in life span at 12.5 mg/kg, ip administered as qd for 9 days relative to control; assay type: functional; conditions: 216 h, route intraperitoneal; method in brief: as §1
L1210 [16] = assay: Antitumor activity in mouse L1210 cells allografted in CDF1 mouse assessed as increase in life span at 10 mg/kg, ip administered as qd for 9 days relative to control; assay type: functional; conditions: 216 h, route intraperitoneal; method in brief: as §1
L1210 [17] = assay: Antitumor activity in mouse L1210 cells allografted in CDF1 mouse assessed as increase in life span at 5 mg/kg, ip administered as qd for 9 days relative to control; assay type: functional; conditions: 216 h, route intraperitoneal; method in brief: as §1
Mus musculus [18] = assay: Toxicity in CDF1 mouse assessed as change in body weight at 200 mg/kg, ip measured on day 5 relative to control; assay type: organism-based; set-up: dose 200 mg/kg, route intraperitoneal; conditions: in vivo; method in brief: as §2
Mus musculus [19] = assay: Toxicity in CDF1 mouse assessed as change in body weight at 100 mg/kg, ip measured on day 5 relative to control; assay type: organism-based; set-up: dose 100 mg/kg, route intraperitoneal; conditions: in vivo; method in brief: as §2
Mus musculus [20] = assay: Toxicity in CDF1 mouse assessed as change in body weight at 80 mg/kg, ip measured on day 5 relative to control; assay type: organism-based; set-up: dose 80 mg/kg, route intraperitoneal; conditions: in vivo; method in brief: as §2
Mus musculus [21] = assay: Toxicity in CDF1 mouse assessed as change in body weight at 50 mg/kg, ip measured on day 5 relative to control; assay type: organism-based; set-up: dose 50 mg/kg, route intraperitoneal; conditions: in vivo; method in brief: as §2
Mus musculus [22] = assay: Toxicity in CDF1 mouse assessed as change in body weight at 40 mg/kg, ip measured on day 5 relative to control; assay type: organism-based; set-up: dose 40 mg/kg, route intraperitoneal; conditions: in vivo; method in brief: as §2
Mus musculus [23] = assay: Toxicity in CDF1 mouse assessed as change in body weight at 25 mg/kg, ip measured on day 5 relative to control; assay type: organism-based; set-up: dose 25 mg/kg, route intraperitoneal; conditions: in vivo; method in brief: as §2
Mus musculus [24] = assay: Toxicity in CDF1 mouse assessed as change in body weight at 20 mg/kg, ip measured on day 5 relative to control; assay type: organism-based; set-up: dose 20 mg/kg, route intraperitoneal; conditions: in vivo; method in brief: as §2
Mus musculus [25] = assay: Toxicity in CDF1 mouse assessed as change in body weight at 10 mg/kg, ip measured on day 5 relative to control; assay type: organism-based; set-up: dose 10 mg/kg, route intraperitoneal; conditions: in vivo; method in brief: as §2
Mus musculus [26] = assay: Toxicity in CDF1 mouse assessed as change in body weight at 5 mg/kg, ip measured on day 5 relative to control; assay type: organism-based; set-up: dose 5 mg/kg, route intraperitoneal; conditions: in vivo; method in brief: as §2
[27] = Half life of the compound; assay type: physicochemical
L1210 [28] = assay: Antitumor activity in mouse L1210 cells allografted in CDF1 mouse assessed as increase in life span at 200 mg/kg, ip administered as qd for 9 days relative to control; assay type: functional; conditions: 216 h, route intraperitoneal; method in brief: as §1
L1210 [29] = assay: Antitumor activity in mouse L1210 cells allografted in CDF1 mouse assessed as increase in life span at 100 mg/kg, ip administered as qd for 9 days relative to control; assay type: functional; conditions: 216 h, route intraperitoneal; method in brief: as §1
L1210 [30] = assay: Antitumor activity in mouse L1210 cells allografted in CDF1 mouse assessed as increase in life span at 50 mg/kg, ip administered as qd for 9 days relative to control; assay type: functional; conditions: 216 h, route intraperitoneal; method in brief: as §1
[31] = Drug degradation in water solution at 25 degC after 4 hrs by reverse phase liquid chromatography; assay type: physicochemical; conditions: read-out: Drug degradation
Method in brief: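 Nucleoside in water solution held at 25 °C; the loss of parent compound over time was measured by LC analysis. Degradation was read at 4 h.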

Compound	ILS at 6.25 mg/kg (L1210 [1]) [%]	ILS at 3.12 mg/kg (L1210 [2]) [%]	ILS at 1.56 mg/kg (L1210 [3]) [%]	ILS at 0.78 mg/kg (L1210 [4]) [%]	Activity (Mus musculus [5])	Activity (Mus musculus [6]) [g]	Activity (Mus musculus [7]) [g]	Activity (Mus musculus [8]) [g]	Activity (Mus musculus [9]) [g]	ILS at 25 mg/kg (L1210 [13]) [%]	ILS at 12.5 mg/kg (L1210 [15]) [%]	Activity (Mus musculus [18])	Activity (Mus musculus [19])	Activity (Mus musculus [21]) [g]	Activity (Mus musculus [23]) [g]	also measured
Nc1ncn([C@@H]2O[C@H](CO)[C@@H](O)[C@H]2O)c(=O)n1 [AZACITIDINE]	1	33	66	26	Toxic	-6.1	-5.3	-1.3	-2							degraded at 5.5 h [10]: 15%
Nc1ccn([C@@H]2O[C@H](CO)[C@@H](O)[C@@H]2O)c(=O)n1 [CYTARABINE]	34	28			-0.4 g	0.3	0.3			121	91	Non-toxic	Non-toxic	-1.8	0	ILS at 80 mg/kg (L1210 [11]): 92%; ILS at 40 mg/kg (L1210 [12]): 123%; ILS at 20 mg/kg (L1210 [14]): 127%; ILS at 10 mg/kg (L1210 [16]): 84%; ILS at 5 mg/kg (L1210 [17]): 47%; Activity (Mus musculus [20]): -1.8 g; Activity (Mus musculus [22]): -1 g; Activity (Mus musculus [24]): -0.3 g; Activity (Mus musculus [25]): -0.2 g; Activity (Mus musculus [26]): 0.4 g; half-life [27]: 34 h
Nc1ncn([C@@H]2O[C@H](CO)[C@@H](O)[C@@H]2O)c(=O)n1 [FAZARABINE]	41	28	66	39	-3.7 g	-2.5	-3.3	-1.3	-1.2	58	58	-2.8 g	-4 g	-3.3	-4	ILS at 200 mg/kg (L1210 [28]): 19%; ILS at 100 mg/kg (L1210 [29]): 80%; ILS at 50 mg/kg (L1210 [30]): 92%; degraded at 4 h [31]: 15%
